From the M2OR odorant receptor database
Where a chain is given by its changes, count along the chain named.

Assays:
Conditions in all cases: stereoisomer not certain
OR1G1 (Homo sapiens) = molecular target: T1, OR1G1 (Homo sapiens) (UniProt P47890)
T1 sequence (whole entry): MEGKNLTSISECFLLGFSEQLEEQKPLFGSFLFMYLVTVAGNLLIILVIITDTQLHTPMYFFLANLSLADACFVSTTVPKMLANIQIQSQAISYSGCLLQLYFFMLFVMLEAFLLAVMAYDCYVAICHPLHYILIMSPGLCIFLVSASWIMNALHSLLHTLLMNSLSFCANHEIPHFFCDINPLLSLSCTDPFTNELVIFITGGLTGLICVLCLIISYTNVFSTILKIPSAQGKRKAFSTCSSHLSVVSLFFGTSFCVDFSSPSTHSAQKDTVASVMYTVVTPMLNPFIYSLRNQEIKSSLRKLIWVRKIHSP
Procedure, shortened: (§1)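 Each receptor–molecule pair is labelled responsive or non-responsive (inactive) according to whether the original authors judged the measured signal statistically different from baseline. The data were taken from the main text and supplementary material of published papers and checked for typos and inconsistencies. Assay methods differed by source, with transient luciferase assays in mammalian cell lines being common.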

OR1D5 (Homo sapiens) = molecular target: T2, OR1D5 (Homo sapiens) (UniProt P58170)
T2 sequence (whole entry): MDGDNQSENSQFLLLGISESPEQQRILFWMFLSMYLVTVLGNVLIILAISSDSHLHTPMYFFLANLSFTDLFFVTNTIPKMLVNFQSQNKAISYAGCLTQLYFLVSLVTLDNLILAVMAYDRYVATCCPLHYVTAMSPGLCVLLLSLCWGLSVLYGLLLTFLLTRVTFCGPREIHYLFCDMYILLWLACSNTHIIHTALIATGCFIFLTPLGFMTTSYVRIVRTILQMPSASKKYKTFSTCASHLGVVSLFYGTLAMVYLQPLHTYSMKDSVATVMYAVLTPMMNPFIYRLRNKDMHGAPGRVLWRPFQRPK
Procedure, shortened: as §1

OR1E1 (Homo sapiens) = molecular target: T3, OR1E1 (Homo sapiens) (UniProt P30953)
T3 sequence (whole entry): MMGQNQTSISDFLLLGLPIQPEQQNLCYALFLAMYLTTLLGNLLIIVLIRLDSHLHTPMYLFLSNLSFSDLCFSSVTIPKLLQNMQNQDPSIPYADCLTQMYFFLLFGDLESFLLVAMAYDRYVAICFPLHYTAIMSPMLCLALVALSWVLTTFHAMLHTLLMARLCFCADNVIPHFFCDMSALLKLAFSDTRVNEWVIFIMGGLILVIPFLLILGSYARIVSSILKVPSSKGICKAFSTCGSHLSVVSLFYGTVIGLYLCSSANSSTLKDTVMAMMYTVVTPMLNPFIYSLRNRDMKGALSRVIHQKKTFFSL
Procedure, shortened: as §1

OR1E2 (Homo sapiens) = molecular target: T4, OR1E2 (Homo sapiens) (UniProt P47887)
T4 sequence (whole entry): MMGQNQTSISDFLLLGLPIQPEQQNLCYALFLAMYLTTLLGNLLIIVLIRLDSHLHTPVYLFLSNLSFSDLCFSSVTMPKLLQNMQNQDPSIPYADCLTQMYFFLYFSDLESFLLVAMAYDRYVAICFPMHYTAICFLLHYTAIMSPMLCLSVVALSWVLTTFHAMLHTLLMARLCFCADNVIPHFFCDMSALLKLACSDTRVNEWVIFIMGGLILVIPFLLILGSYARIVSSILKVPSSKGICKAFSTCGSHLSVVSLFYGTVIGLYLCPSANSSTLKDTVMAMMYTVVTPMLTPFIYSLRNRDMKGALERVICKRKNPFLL
Procedure, shortened: as §1

OR1E2 = test system: T5, OR1E2
T5 sequence (whole entry): T4 sequence (whole entry) with C27R
Procedure, shortened: as §1

OR1F1 (Homo sapiens) = molecular target: T6, OR1F1 (Homo sapiens) (UniProt O43749)
T6 sequence (whole entry): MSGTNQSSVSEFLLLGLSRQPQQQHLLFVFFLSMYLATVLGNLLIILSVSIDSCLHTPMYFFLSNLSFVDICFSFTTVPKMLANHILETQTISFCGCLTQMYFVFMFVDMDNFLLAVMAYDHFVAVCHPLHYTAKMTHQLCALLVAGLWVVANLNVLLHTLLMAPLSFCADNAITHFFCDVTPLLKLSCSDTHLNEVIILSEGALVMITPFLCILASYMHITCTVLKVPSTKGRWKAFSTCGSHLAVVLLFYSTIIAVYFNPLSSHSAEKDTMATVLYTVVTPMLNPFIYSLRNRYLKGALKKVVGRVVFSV
Procedure, shortened: as §1

OR1F12P (Homo sapiens) = molecular target: T7, OR1F12P (Homo sapiens) (UniProt Q8NHA8)
T7 sequence (whole entry): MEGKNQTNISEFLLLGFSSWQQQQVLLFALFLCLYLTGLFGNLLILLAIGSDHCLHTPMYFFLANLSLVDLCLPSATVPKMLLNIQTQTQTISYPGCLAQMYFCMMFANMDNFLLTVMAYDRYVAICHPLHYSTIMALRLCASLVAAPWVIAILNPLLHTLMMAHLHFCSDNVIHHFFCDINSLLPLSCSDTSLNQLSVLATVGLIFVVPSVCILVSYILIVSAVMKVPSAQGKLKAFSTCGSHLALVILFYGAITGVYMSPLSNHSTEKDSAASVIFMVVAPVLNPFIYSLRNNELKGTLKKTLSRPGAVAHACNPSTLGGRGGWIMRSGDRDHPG
Procedure, shortened: as §1

OR1F1 = test system: T8, OR1F1
T8 sequence (whole entry): T6 sequence (whole entry) with F75S
Procedure, shortened: as §1

OR1I1 (Homo sapiens) = molecular target: T9, OR1I1 (Homo sapiens) (UniProt O60431)
T9 sequence (whole entry): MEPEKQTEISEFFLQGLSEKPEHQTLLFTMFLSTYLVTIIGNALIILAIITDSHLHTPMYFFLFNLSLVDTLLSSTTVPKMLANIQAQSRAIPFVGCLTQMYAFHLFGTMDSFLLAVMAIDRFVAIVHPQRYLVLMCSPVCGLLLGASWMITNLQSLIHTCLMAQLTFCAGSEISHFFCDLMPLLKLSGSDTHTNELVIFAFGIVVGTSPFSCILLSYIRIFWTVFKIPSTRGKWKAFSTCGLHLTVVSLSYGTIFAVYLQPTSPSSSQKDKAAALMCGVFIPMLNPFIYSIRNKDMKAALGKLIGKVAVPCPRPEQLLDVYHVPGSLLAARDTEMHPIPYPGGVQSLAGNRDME
Procedure, shortened: as §1

OR1J1 (Homo sapiens) = molecular target: T10, OR1J1 (Homo sapiens) (UniProt Q8NGS3)
T10 sequence (whole entry): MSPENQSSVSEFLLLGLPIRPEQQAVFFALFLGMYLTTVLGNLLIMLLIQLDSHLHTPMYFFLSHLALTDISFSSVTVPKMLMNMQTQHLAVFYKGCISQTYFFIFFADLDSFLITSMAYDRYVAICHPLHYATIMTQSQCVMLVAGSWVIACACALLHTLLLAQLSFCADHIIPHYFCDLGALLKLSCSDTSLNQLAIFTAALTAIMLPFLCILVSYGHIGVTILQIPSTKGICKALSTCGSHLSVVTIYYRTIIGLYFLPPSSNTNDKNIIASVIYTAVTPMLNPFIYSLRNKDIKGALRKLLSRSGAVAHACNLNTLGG
Procedure, shortened: as §1

OR1J2 (Homo sapiens) = molecular target: T11, OR1J2 (Homo sapiens) (UniProt Q8NGS2)
T11 sequence (whole entry): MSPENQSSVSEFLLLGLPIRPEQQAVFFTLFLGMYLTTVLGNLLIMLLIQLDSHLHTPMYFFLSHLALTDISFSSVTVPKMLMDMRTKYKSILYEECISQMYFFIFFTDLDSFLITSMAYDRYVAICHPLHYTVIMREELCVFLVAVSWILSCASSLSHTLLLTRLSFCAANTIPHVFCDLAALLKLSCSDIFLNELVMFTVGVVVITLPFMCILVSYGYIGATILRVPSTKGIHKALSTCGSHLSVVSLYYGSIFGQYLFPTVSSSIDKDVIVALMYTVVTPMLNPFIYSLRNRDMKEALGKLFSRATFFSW
Procedure, shortened: as §1

OR1J4 (Homo sapiens) = molecular target: T12, OR1J4 (Homo sapiens) (UniProt Q8NGS1)
T12 sequence (whole entry): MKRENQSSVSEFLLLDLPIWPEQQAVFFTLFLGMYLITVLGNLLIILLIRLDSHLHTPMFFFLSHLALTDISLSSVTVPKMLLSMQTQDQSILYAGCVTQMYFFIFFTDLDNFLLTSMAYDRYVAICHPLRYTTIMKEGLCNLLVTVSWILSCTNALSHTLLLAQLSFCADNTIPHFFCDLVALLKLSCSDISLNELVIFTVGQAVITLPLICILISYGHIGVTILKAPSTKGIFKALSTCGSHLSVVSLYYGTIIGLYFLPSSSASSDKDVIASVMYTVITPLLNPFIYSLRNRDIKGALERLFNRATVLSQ
Procedure, shortened: as §1

OR1K1 (Homo sapiens) = molecular target: T13, OR1K1 (Homo sapiens) (UniProt Q8NGR3)
T13 sequence (whole entry): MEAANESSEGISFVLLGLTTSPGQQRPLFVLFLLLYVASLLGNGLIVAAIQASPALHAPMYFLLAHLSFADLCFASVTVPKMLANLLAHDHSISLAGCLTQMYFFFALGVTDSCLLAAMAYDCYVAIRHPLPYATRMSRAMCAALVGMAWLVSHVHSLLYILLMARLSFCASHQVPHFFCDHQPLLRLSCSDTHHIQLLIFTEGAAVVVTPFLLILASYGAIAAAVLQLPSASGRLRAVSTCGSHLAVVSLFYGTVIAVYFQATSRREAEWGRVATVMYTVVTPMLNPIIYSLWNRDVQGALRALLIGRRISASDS
Procedure, shortened: as §1

OR1L1 = test system: T14, OR1L1
T14 sequence (whole entry): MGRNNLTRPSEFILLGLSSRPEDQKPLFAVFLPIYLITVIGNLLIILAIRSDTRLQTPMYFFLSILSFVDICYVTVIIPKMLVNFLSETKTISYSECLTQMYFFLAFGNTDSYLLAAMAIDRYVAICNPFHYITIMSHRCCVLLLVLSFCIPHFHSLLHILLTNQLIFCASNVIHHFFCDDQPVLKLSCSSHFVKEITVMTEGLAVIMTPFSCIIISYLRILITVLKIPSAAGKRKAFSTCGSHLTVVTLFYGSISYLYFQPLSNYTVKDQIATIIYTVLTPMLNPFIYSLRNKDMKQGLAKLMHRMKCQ
Procedure, shortened: as §1

OR1D4 (Homo sapiens) = molecular target: T15, OR1D4 (Homo sapiens) (UniProt P47884)
T15 sequence (whole entry): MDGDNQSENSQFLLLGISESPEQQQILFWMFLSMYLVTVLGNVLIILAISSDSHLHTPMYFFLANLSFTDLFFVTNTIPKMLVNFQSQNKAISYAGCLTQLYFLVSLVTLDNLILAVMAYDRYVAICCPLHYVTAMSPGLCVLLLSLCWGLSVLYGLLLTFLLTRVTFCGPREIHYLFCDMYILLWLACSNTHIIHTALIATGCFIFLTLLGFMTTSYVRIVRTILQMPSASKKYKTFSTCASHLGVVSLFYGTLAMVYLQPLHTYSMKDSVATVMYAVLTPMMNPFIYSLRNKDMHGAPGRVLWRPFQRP
Procedure, shortened: as §1

OR1L1 (Homo sapiens) = molecular target: T16, OR1L1 (Homo sapiens) (UniProt Q8NH94)
T16 sequence (whole entry): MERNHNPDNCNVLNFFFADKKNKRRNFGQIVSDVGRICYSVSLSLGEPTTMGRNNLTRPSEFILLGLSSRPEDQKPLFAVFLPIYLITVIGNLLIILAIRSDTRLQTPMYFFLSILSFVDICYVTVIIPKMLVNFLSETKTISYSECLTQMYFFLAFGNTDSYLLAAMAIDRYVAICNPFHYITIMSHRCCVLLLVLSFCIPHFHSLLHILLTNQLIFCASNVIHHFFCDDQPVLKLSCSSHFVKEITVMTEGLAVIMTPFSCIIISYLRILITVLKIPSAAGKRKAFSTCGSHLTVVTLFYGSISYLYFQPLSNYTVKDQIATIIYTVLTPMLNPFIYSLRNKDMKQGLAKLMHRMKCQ
Procedure, shortened: as §1

OR1E3 (Homo sapiens) = OR1E3 (Homo sapiens) (UniProt Q8WZA6)
Procedure, shortened: as §1

Measured: odorant receptor agonist call

OR1E3 (Homo sapiens), sequence (Q8WZA6 whole entry): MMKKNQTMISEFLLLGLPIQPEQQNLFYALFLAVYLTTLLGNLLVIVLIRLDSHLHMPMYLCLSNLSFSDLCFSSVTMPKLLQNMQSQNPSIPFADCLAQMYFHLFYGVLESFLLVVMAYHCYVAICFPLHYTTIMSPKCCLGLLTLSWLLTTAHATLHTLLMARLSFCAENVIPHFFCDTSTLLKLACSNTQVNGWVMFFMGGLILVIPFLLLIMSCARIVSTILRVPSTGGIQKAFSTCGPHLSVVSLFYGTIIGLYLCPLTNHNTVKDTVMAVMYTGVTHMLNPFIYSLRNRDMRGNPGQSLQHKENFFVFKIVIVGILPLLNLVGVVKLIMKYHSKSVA

OCc1ccccc1
active: OR1G1 (Homo sapiens)

CCCC(S)CCOC(C)=O (centres undefined)
not listed: OR1D4 (Homo sapiens) | OR1L1 (Homo sapiens) | OR1E3 (Homo sapiens)
inactive: all other assays above

CCCCCC(=O)C(C)C(C)=O (centres undefined)
not listed: OR1E2 | OR1F1 | OR1L1 | OR1E3 (Homo sapiens)
inactive: all other assays above

CCC1OC(=O)C(O)=C1C (centres undefined)
not listed: OR1D4 (Homo sapiens) | OR1L1 (Homo sapiens) | OR1E3 (Homo sapiens)
inactive: all other assays above

CC(=O)c1c(C)c([N+](=O)[O-])c(C(C)(C)C)c([N+](=O)[O-])c1C
not listed: OR1E1 (Homo sapiens) | OR1E2 | OR1F1 | OR1J2 (Homo sapiens) | OR1J4 (Homo sapiens) | OR1L1
inactive: all other assays above

Cc1ccc(C(C)C)cc1O
inactive: OR1G1 (Homo sapiens)
